From ChEMBL document CHEMBL3817745, “Structure-Activity Relationship for the 4(3H)-Quinazolinone Antibacterials” (J Med Chem, 2016)
Converted amounts (≈) assume the structure as drawn. The source made the active and inactive calls. The rule behind the calls is not given here.

Tests used:
[1] = tested on: Staphylococcus aureus; experiment: Antibacterial activity against methicillin-susceptible Staphylococcus aureus ATCC 29213 incubated for 16 to 20 hrs by microdilution method; type: functional
[2] = tested on: Mus musculus; experiment: AUC (0 to last) in ICR mouse peritonitis model infected with methicillin resistant Staphylococcus aureus ATCC 27660 at 5 mg/kg, iv administered as single dose measured up to 8 hrs by UPLC analysis; type: ADME, organism-based; parameters: dose 5 mg/kg, route intravenous, time 0 - last; conditions: in vivo
Procedure, shortened: (§1)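 Fast PK: female ICR mice (n = 2 per time point) given single tail-vein iv injection at 5, 10 or 20 mg/kg in 25% DMSO/65% propylene glycol/10% water (2.5, 5 or 10 mg/mL); terminal cardiac blood at 5 min, 40 min, 2, 4, 8 h; plasma analysed by UPLC with internal standard calibration.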

[3] = tested on: HepG2; experiment: Cytotoxicity against human HepG2 cells incubated for 16 hrs by XTT assay; type: cell-based; conditions: HepG2, 16 h
Procedure, shortened: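 HepG2 cells were tested with an XTT viability read-out, in triplicate. IC50 was obtained by nonlinear regression.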

[4] = Hemolytic activity against human RBC at 64 ug/ml relative to control; type: ADME, cell-based, Erythrocyte; conditions: erythrocyte
Procedure, shortened: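 Hemolysis was measured at a fixed 64 μg/mL on a 10% red-cell suspension from heparinized human blood. Triton-X served as the positive control, and results are given as percent hemolysis.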

[5] = tested on: Staphylococcus aureus; experiment: Antibacterial activity against mecA-positive methicillin/oxacillin/tetracycline-resistant Staphylococcus aureus ATCC 27660 incubated for 16 to 20 hrs by microdilution method; type: functional
[6] = tested on: Staphylococcus aureus; experiment: Antibacterial activity against mecA-positive multidrug resistant Staphylococcus aureus COL NRS100 incubated for 16 to 20 hrs by microdilution method; type: functional
[7] = tested on: Staphylococcus aureus; experiment: Antibacterial activity against mecA-positive multidrug resistant Staphylococcus aureus NRS119 incubated for 16 to 20 hrs by microdilution method; type: functional
[8] = tested on: Staphylococcus aureus; experiment: Antibacterial activity against mecA-positive multidrug resistant Staphylococcus aureus NRS120 incubated for 16 to 20 hrs by microdilution method; type: functional
[9] = tested on: Staphylococcus aureus; experiment: Antibacterial activity against vancomycin/methicillin-resistant Staphylococcus aureus VRS1 clinical isolate incubated for 16 to 20 hrs by microdilution method; type: functional
[10] = tested on: Staphylococcus aureus; experiment: Antibacterial activity against vancomycin/methicillin-resistant Staphylococcus aureus VRS2 clinical isolate incubated for 16 to 20 hrs by microdilution method; type: functional
[11] = tested on: Staphylococcus epidermidis; experiment: Antibacterial activity against Staphylococcus epidermidis ATCC 35547 incubated for 16 to 20 hrs by microdilution method; type: functional
Procedure, shortened: (§2)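 CLSI broth microdilution. 2-fold serial dilutions were made in cation-adjusted Mueller–Hinton broth, with 5% lysed horse blood added for Streptococcus strains, in triplicate. Inoculum 5×10^5 CFU/mL. Plates incubated 36 °C for 16–20 h. MIC taken as the lowest concentration visibly inhibiting growth.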

[12] = tested on: Staphylococcus haemolyticus; experiment: Antibacterial activity against Staphylococcus haemolyticus ATCC 29970 incubated for 16 to 20 hrs by microdilution method; type: functional
[13] = tested on: Streptococcus oralis; experiment: Antibacterial activity against Streptococcus oralis ATCC 9811 incubated for 16 to 20 hrs by microdilution method; type: functional; procedure, shortened: as §2
[14] = tested on: Streptococcus pyogenes; experiment: Antibacterial activity against Streptococcus pyogenes ATCC 49399 incubated for 16 to 20 hrs by microdilution method; type: functional; procedure, shortened: as §2
[15] = tested on: Bacillus cereus; experiment: Antibacterial activity against Bacillus cereus ATCC 13061 incubated for 16 to 20 hrs by microdilution method; type: functional; procedure, shortened: as §2
[16] = tested on: Bacillus licheniformis; experiment: Antibacterial activity against Bacillus licheniformis ATCC 12759 incubated for 16 to 20 hrs by microdilution method; type: functional; procedure, shortened: as §2
[17] = tested on: Enterococcus faecalis; experiment: Antibacterial activity against methicillin-susceptible Enterococcus faecalis ATCC 29212 incubated for 16 to 20 hrs by microdilution method; type: functional; procedure, shortened: as §2
[18] = tested on: Enterococcus faecalis; experiment: Antibacterial activity against vancomycin-resistant Enterococcus faecalis 99 clinical isolate incubated for 16 to 20 hrs by microdilution method; type: functional
[19] = tested on: Enterococcus faecium; experiment: Antibacterial activity against Enterococcus faecium NCTC 7171 incubated for 16 to 20 hrs by microdilution method; type: functional; procedure, shortened: as §2
[20] = tested on: Klebsiella pneumoniae; experiment: Antibacterial activity against Klebsiella pneumoniae ATCC 700603 incubated for 16 to 20 hrs by microdilution method; type: functional; procedure, shortened: as §2
[21] = tested on: Acinetobacter baumannii; experiment: Antibacterial activity against Acinetobacter baumannii ATCC 17961 incubated for 16 to 20 hrs by microdilution method; type: functional; procedure, shortened: as §2
[22] = tested on: Pseudomonas aeruginosa; experiment: Antibacterial activity against Pseudomonas aeruginosa […] incubated for 16 to 20 hrs by microdilution method; type: functional; procedure, shortened: as §2
[23] = tested on: Escherichia coli; experiment: Antibacterial activity against Escherichia coli ATCC 25922 incubated for 16 to 20 hrs by microdilution method; type: functional; procedure, shortened: as §2
[24] = tested on: Klebsiella aerogenes; experiment: Antibacterial activity against Enterobacter aerogenes ATCC 35029 incubated for 16 to 20 hrs by microdilution method; type: functional; procedure, shortened: as §2
[25] = tested on: Mus musculus; experiment: AUC (0 to last) in ICR mouse peritonitis model infected with methicillin resistant Staphylococcus aureus ATCC 27660 at 20 mg/kg, iv administered as single dose measured up to 8 hrs by UPLC analysis; type: ADME, organism-based; parameters: dose 20 mg/kg, time 0 - last, route intravenous; conditions: in vivo; procedure, shortened: as §1
[26] = tested on: Staphylococcus aureus; experiment: Antibacterial activity against Staphylococcus aureus COL expressing pbpA antisense plasmid assessed as increase in zone of inhibition after 18 to 20 hrs in presence of xylose; type: functional, organism-based
Procedure, shortened: (§3)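 MRSA COL strains carrying pbpA, pbp2, mecA or pbp3 under antisense control were grown overnight on agar with 34 μg/mL chloramphenicol. Molten chloramphenicol agar with 0 or 50 mM xylose was seeded at 1×10^7 CFU/mL and set. Compound (10 μL) was spotted on the agar, and plates were incubated 36 °C for 18–20 h. Susceptibility with and without xylose induction was compared.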

[27] = tested on: Staphylococcus aureus; experiment: Antibacterial activity against Staphylococcus aureus COL expressing pbp2a antisense plasmid assessed as increase in zone of inhibition after 18 to 20 hrs in presence of xylose; type: functional, organism-based; procedure, shortened: as §3
[28] = tested on: Staphylococcus aureus; experiment: Antibacterial activity against Staphylococcus aureus COL expressing pbp2 antisense plasmid assessed as increase in zone of inhibition after 18 to 20 hrs in presence of xylose; type: functional, organism-based; procedure, shortened: as §3
[29] = tested on: Staphylococcus aureus; experiment: Antibacterial activity against Staphylococcus aureus COL expressing pbp3 antisense plasmid assessed as increase in zone of inhibition after 18 to 20 hrs in presence of xylose; type: functional, organism-based; procedure, shortened: as §3
[30] = Ratio of IC50 for human HepG2 cells to MIC for methicillin-susceptible Staphylococcus aureus ATCC 29213
Procedure, shortened: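 HepG2 XTT cytotoxicity in triplicate, IC50 by nonlinear regression, divided by broth-microdilution MIC for ATCC 29213.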

[31] = Ratio of hemolytic concentration for human RBC to MIC for methicillin-susceptible Staphylococcus aureus ATCC 29213
[32] = tested on: Staphylococcus aureus; experiment: Antibacterial activity against methicillin-resistant Staphylococcus aureus NRS70 in ICR mouse neutropenic thigh infection model assessed as reduction in bacterial load at 20 mg/kg, sc tid administered every 8 hrs starting from 1 hr post infection and measured 7 hrs post last dose; type: functional, organism-based
Procedure, shortened: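 Female ICR mice (n = 8 per group) made neutropenic with ip cyclophosphamide 200 mg/kg at 4 days and 1 day pre-infection; 100 μL NRS70 (~1×10^6 CFU/mL in brain–heart infusion) injected im into right thigh; sc doses at 1, 9, 17 h; thighs harvested at 24 h, homogenized, plated in triplicate on LB agar; log10 CFU/g.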

Row | SMILES | MIC [1] [µg/mL] | AUClast [2] [µg·min/mL] | IC50 [3] [µg/mL] | Activity [4] [%] | MIC [5] [µg/mL] | MIC [6] [µg/mL] | MIC [9] [µg/mL] | MIC [10] [µg/mL] | MIC [11] [µg/mL] | MIC [13] [µg/mL] | MIC [14] [µg/mL] | MIC [15] [µg/mL] | MIC [16] [µg/mL] | MIC [17] [µg/mL] | MIC [19] [µg/mL] | MIC [20] [µg/mL] | MIC [21] [µg/mL] | MIC [22] [µg/mL] | MIC [23] [µg/mL] | MIC [24] [µg/mL] | other results
1 | CS(=O)(=O)Nc1cccc(-n2c(/C=C/c3ccc(C#N)cc3)nc3ccccc3c2=O)c1 | 0.004 (≈ 0.00904 µM) | 31 | 33.4 (≈ 75.5 µM) | < 1 | 0.25 (≈ 0.565 µM) | 0.5 (≈ 1.13 µM) | 0.5 (≈ 1.13 µM) | 0.125 (≈ 0.282 µM) | 0.125 (≈ 0.282 µM) | > 128 | > 128 | > 128 | > 128 | > 128 | > 128 | ≥ 16 | ≥ 16 | ≥ 16 | ≥ 16 | ≥ 16 | MIC [7]: 0.5 µg/mL (≈ 1.13 µM); MIC [8]: 0.25 µg/mL (≈ 0.565 µM); MIC [12]: 0.125 µg/mL (≈ 0.282 µM); MIC [18]: 128 µg/mL (≈ 289 µM)
2 | O=C(O)c1cccc(-n2c(/C=C/c3ccc(F)cc3)nc3ccccc3c2=O)c1 | 1 (≈ 2.59 µM) | – | 95.5 (≈ 247 µM) | < 1 | 2 (≈ 5.18 µM) | 8 (≈ 20.7 µM) | 8 (≈ 20.7 µM) | 1 (≈ 2.59 µM) | 0.125 (≈ 0.324 µM) | 128 (≈ 331 µM) | 128 (≈ 331 µM) | > 128 | > 128 | > 128 | > 128 | ≥ 16 | ≥ 16 | ≥ 16 | ≥ 16 | ≥ 16 | AUClast [25]: 2560 µg·min/mL; MIC [8]: 8 µg/mL (≈ 20.7 µM); MIC [12]: 0.25 µg/mL (≈ 0.647 µM); MIC [18]: > 128 µg/mL
3 | CCO/N=C(\C(=O)N[C@@H]1C(=O)N2C(C(=O)[O-])=C(Sc3nc(-c4cc[n+](C)cc4)cs3)CS[C@H]12)c1nsc(NP(=O)(O)O)n1 | – | – | – | – | – | – | – | – | – | – | – | – | – | – | – | – | – | – | – | – | Activity [26]: Active; Activity [27]: Active; Activity [28]: Active; Activity [29]: Active
4 | O=c1c2ccccc2nc(/C=C/c2ccc(F)cc2)n1-c1cccc(O)c1 | 0.25 (≈ 0.698 µM) | 466 | 16.4 (≈ 45.8 µM) | < 1 | – | – | – | – | – | – | – | – | – | – | ≥ 8 | ≥ 16 | ≥ 16 | ≥ 16 | ≥ 16 | ≥ 16 | Ratio [30]: >30; Ratio [31]: > 120
5 | C#Cc1ccc(/C=C/c2nc3ccccc3c(=O)n2-c2cccc(C(=O)O)c2)cc1 | – | – | – | – | – | – | – | – | – | – | – | – | – | – | – | – | – | – | – | – | Activity [32]: Active; Activity [26]: Active; Activity [27]: Active; Activity [28]: inactive; Activity [29]: inactive
6 | CC(=O)Nc1cccc(-n2c(/C=C/c3ccc(C#N)cc3)nc3ccccc3c2=O)c1 | 0.25 (≈ 0.615 µM) | 38 | 51 (≈ 125 µM) | < 1 | 1 (≈ 2.46 µM) | 1 (≈ 2.46 µM) | 4 (≈ 9.84 µM) | 0.125 (≈ 0.308 µM) | 0.06 (≈ 0.148 µM) | > 128 | > 128 | > 128 | > 128 | 128 (≈ 315 µM) | > 128 | ≥ 16 | ≥ 16 | ≥ 16 | ≥ 16 | ≥ 16 | MIC [18]: 64 µg/mL (≈ 157 µM)
7 | N#Cc1ccc(/C=C/c2nc3ccccc3c(=O)n2-c2cccc(O)c2)cc1 | 0.03 (≈ 0.0821 µM) | 26.8 | 53.6 (≈ 147 µM) | < 1 | 0.5 (≈ 1.37 µM) | 0.25 (≈ 0.684 µM) | 0.5 (≈ 1.37 µM) | 0.06 (≈ 0.164 µM) | 0.125 (≈ 0.342 µM) | > 128 | > 128 | > 128 | > 128 | 128 (≈ 350 µM) | > 128 | ≥ 16 | ≥ 16 | ≥ 16 | ≥ 16 | ≥ 16 | MIC [7]: 0.125 µg/mL (≈ 0.342 µM); MIC [8]: 0.125 µg/mL (≈ 0.342 µM); MIC [12]: 0.125 µg/mL (≈ 0.342 µM); MIC [18]: 64 µg/mL (≈ 175 µM)
